These results are taken from ChEMBL document CHEMBL4715924, “Virtual Screening Approach to Identifying a Novel and Tractable Series of Pseudomonas aeruginosa Elastase Inhibitors” (ACS Med Chem Lett, 2021).

Data set [1] has as its system Pseudomonas aeruginosa PAO1. The experiment in a line: Inhibition of Pseudomonas aeruginosa PAO1 LasB using ECR as substrate assessed as reduction in elastin hydrolysis at 50 uM incubated for 16 hrs by congo-red dye based spectrophotometry relative to control. The method, boiled down: (§1)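 The enzyme source was LasB secreted into P. aeruginosa culture supernatant, with elastin congo-red as substrate. Elastin degradation releases congo-red dye into the supernatant, which is quantified spectrophotometrically.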

The target of data set [2] is T1, Angiotensin-converting enzyme (Oryctolagus cuniculus, UniProt P12822).
T1 sequence (P12822 whole entry): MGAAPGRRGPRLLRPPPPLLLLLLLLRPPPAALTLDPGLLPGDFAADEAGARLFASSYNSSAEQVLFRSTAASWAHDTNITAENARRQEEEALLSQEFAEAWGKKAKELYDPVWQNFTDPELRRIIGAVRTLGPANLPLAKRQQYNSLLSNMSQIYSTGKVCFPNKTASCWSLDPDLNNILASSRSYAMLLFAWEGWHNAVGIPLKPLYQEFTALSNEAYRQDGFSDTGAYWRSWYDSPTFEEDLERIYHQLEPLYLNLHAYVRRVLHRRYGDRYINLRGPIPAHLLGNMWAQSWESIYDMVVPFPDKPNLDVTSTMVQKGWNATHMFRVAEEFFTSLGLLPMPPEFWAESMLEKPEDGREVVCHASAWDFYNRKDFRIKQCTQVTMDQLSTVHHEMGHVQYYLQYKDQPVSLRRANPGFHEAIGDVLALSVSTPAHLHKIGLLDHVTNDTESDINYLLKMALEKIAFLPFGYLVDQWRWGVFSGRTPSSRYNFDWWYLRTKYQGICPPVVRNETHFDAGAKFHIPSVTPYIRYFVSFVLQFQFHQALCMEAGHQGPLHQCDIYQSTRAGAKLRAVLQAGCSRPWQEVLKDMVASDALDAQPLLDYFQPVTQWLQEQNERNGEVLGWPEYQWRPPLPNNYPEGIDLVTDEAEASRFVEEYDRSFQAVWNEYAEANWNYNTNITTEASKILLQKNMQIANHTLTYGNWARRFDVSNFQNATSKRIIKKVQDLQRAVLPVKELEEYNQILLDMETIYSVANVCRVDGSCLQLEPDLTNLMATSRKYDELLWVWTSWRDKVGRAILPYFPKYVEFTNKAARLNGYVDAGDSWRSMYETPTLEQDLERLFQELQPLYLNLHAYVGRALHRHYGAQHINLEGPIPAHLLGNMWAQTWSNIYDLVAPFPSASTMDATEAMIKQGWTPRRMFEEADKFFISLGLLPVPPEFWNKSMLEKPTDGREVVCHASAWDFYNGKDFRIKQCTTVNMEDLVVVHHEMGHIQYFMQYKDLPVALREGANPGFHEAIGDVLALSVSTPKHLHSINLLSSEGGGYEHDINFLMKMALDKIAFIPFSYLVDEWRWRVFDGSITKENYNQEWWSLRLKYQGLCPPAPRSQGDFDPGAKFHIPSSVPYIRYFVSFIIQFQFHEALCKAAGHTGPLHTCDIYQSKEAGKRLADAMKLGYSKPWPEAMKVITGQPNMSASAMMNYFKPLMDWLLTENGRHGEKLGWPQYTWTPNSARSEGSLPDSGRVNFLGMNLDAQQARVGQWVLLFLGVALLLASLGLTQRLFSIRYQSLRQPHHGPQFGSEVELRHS
The experiment in a line: Inhibition of rabbit ACE using Abz-FRK(DNP)-P as substrate measured for every 30 sec for 5 mins by UV-fluorescence based assay.

Data set [3] can be described thus: Inhibition of Pseudomonas aeruginosa LasB using Abz-Ala-Gly-Leu-Ala-p-Nitro-Benzyl-Amide as substrate measured for every 60 sec for 30 mins by UV-fluorescence based assay. The method, boiled down:
(§2)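 Purified LasB enzyme in a fluorometric inhibition assay adapted from a published method. Compounds were screened at a single concentration of 30 μM (follow-ups in duplicate), and selected compounds were retested over 0.4–200 μM in dose–response. A modified version added 0.01% Triton X-100 to the assay buffer.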

Data set [4] deals with Pseudomonas aeruginosa PAO1. Description: Inhibition of Pseudomonas aeruginosa PAO1 LasB using ECR as substrate assessed as reduction in elastin hydrolysis at 25 uM incubated for 16 hrs by congo-red dye based spectrophotometry relative to control. The method, boiled down: as §1
The target in another data set is T2, Interstitial collagenase (Homo sapiens, UniProt P03956).
T2 sequence (P03956 whole entry): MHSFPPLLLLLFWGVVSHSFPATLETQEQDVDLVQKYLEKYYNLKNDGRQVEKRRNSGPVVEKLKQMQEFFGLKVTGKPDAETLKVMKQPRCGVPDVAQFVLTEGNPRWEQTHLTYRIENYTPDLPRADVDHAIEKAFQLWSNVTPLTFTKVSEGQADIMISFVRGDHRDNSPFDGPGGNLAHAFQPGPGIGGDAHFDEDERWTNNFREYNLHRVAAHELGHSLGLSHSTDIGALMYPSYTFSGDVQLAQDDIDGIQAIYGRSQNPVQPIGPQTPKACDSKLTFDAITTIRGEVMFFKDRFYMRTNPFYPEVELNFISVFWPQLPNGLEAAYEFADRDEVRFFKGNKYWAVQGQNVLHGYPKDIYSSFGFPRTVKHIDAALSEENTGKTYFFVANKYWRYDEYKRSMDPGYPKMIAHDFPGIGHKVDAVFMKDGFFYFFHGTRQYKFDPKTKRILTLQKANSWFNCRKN
The experiment in a line: Inhibition of human MMP1.

The target in the next data set is Collagenase 3 (Homo sapiens, UniProt P45452). Description: Inhibition of human MMP13.
Data set [5] deals with 72 kDa type IV collagenase (Homo sapiens, UniProt P08253). Description: Inhibition of human MMP2.
In data set [6] the test system is ACE (off-target) relative to Pseudomonas aeruginosa PAO1 LasB. The experiment in a line: Selectivity index, ratio of Ki for rabbit ACE to Ki for Pseudomonas aeruginosa PAO1 LasB. In kind it is toxicity. The settings on record: read-out: Ratio Ki.
A short description of data set [7]: Inhibition of Pseudomonas aeruginosa LasB using Abz-Ala-Gly-Leu-Ala-p-Nitro-Benzyl-Amide as substrate by micro-titer based fluorimetric assay. In a few lines:
as §2

Sequence of 72 kDa type IV collagenase (P08253 whole entry): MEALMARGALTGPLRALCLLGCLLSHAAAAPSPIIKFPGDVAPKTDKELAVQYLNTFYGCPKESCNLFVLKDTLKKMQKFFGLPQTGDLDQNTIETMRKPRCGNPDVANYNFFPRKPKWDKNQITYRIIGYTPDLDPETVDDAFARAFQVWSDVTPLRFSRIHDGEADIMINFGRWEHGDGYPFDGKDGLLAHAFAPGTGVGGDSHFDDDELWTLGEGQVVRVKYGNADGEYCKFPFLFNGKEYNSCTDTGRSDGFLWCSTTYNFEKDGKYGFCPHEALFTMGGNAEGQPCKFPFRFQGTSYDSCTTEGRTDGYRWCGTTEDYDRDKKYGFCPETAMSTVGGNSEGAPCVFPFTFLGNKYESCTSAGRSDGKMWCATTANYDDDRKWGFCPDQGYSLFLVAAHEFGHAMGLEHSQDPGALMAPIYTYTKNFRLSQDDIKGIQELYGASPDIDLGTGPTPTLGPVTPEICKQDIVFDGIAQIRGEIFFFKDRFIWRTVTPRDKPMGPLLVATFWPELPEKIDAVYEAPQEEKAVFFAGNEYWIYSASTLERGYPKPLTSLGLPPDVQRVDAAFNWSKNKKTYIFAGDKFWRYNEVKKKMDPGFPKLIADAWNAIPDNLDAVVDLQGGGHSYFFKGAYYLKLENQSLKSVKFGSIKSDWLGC

As for `Cn1cc(CNC(=O)C2(CC(=O)O)Cc3ccccc3C2)cn1`, in data set [1], the inhibition (commonly how much of the control response was suppressed) came out at 42%. Besides, the Ki (as a rule, a dissociation constant, usually derived from enzyme kinetics or from competition with a known ligand) was greater than 57 µM in data set [2] and 4.04 µM in data set [3].
Regarding `Cc1ccccc1OCC(=O)N(CCC(=O)O)Cc1cccc(F)c1F`, the values for the Ki in [2] and in data set [3] were greater than 57 µM and 6.87 µM, respectively.
As to `O=C(O)CC1(C(=O)NCCc2nc3ccccc3s2)Cc2ccccc2C1`, the inhibition in [1] came out at 21%; in data set [4], 11%. For the same molecule, the values for the Ki in data set [2] and in data set [3] were greater than 57 µM and 10.5 µM, respectively.
As for `O=C(O)CC1(C(=O)NCc2nc3ccccc3s2)Cc2ccccc2C1`, the IC50 (against Interstitial collagenase; against Collagenase 3; in data set [5]) was greater than 10 µM in each case. Further, the values for the inhibition in [1] and in data set [4] were 79% and 69%, respectively. For the same molecule, in data set [6], the selectivity ratio was greater than 356. The Ki in data set [2] was greater than 57 µM; in [3], 0.16 µM.
As to `Cc1ccc2oc(CNC(=O)C3(CC(=O)O)Cc4ccccc4C3)cc2c1`, the inhibition in [1] is 60%. For the same molecule, the Ki in data set [2] is greater than 57 µM; in data set [3] it was 0.45 µM.
With `O=C(O)CC1(C(=O)NCc2ccccc2)Cc2ccccc2C1`, the results for the inhibition in [1] and in data set [4] were 54% and 43%, respectively. In addition, the Ki in data set [2] was greater than 57 µM; in [3] it was 1.75 µM.
As to `O=C(O)CC1(C(=O)NCc2coc3ccccc23)Cc2ccccc2C1`, the inhibition in data set [1] turned out to be 51%; in data set [4] it was 41%. In addition, the Ki in data set [2] is 31.3 µM; in data set [3] it was 1.9 µM.
With `O=C(O)CC1(C(=O)NCc2nccs2)Cc2ccccc2C1`, the values for the inhibition in data set [1] and in [4] were 65% and 55%, respectively. Besides, the Ki in data set [2] was greater than 57 µM; in data set [3], 0.61 µM.
Consider `Cc1cc(Br)ccc1C(=O)NC1=NC(=O)CN1`, for which the inhibition constant Ki is greater than 57 µM in data set [2] and 18.1 µM in data set [3].
Turning to `Cn1c(CNC(=O)C2(CC(=O)O)Cc3ccccc3C2)cc2ccccc21`, the inhibition is 60% in [1] and 51% in data set [4]. Also, the results for the Ki in [2] and in [3] were greater than 57 µM and 0.69 µM, respectively.
Turning to `C[C@@H](NC(=O)C1(CC(=O)O)Cc2ccccc2C1)c1cc2ccccc2o1`, the inhibition turned out to be 44% in data set [1] and 33% in [4]. For the same molecule, the Ki was greater than 57 µM in data set [2] and 2.27 µM in data set [3].
As for `CC(NC(=O)CC1(C(=O)O)Cc2ccccc2C1)c1cc2ccccc2o1` (racemic), the inhibition in data set [1] stood at 22%. Moreover, the Ki in data set [2] was greater than 57 µM; in data set [3], 14.8 µM.
Regarding `O=C(O)CC1(C(=O)NCCc2cc3ccccc3[nH]2)Cc2ccccc2C1`, the results for the inhibition in data set [1] and in data set [4] were 25% and 18%, respectively. Besides, the inhibition constant (Ki) in data set [2] was greater than 57 µM; in [3], 4.34 µM.
As to `O=C(O)CC1(C(=O)NCCc2nc3ccccc3[nH]2)Cc2ccccc2C1`, the inhibition in data set [1] was determined as 18%; in data set [4] it was 11%. Moreover, the figures for the Ki in data set [2] and in data set [3] were greater than 57 µM and 13.6 µM, respectively.
As to `Cn1cc(CNC(=O)CC2(C(=O)O)Cc3ccccc3C2)cn1`, the inhibition in [1] came out at 8%. The Ki in [2] was greater than 57 µM; in data set [3], greater than 92 µM.
As to `C[C@H](NC(=O)C1(CC(=O)O)Cc2ccccc2C1)c1cc2ccccc2o1`, the inhibition in [1] is 47%; in data set [4] it was 37%. In addition, the results for the Ki in data set [2] and in data set [3] were greater than 57 µM and 3.21 µM, respectively.
For the molecule `O=C(O)CC1(C(=O)NCc2c[nH]c3ccccc23)Cc2ccccc2C1`, the inhibition is 35% in [1] and 23% in data set [4]. Further, the figures for the Ki in [2] and in data set [3] were greater than 57 µM and 3.54 µM, respectively.
Take `O=C(CC1(C(=O)O)Cc2ccccc2C1)NCc1ccc2ccccc2n1`: the inhibition in data set [1] amounted to 7%. The same molecule came in with a Ki in [3] of 76.2 µM.
Take `O=C(O)CC1(C(=O)NCc2nc(-c3ccccc3)cs2)Cc2ccccc2C1`: the IC50 (on Interstitial collagenase; at Collagenase 3; in data set [5]) was greater than 10 µM throughout. Moreover, the inhibition amounted to 76% in data set [1] and 68% in [4]. Moreover, the selectivity ratio in data set [6] is greater than 356. The results for the Ki in data set [2] and in [3] were greater than 57 µM and 0.12 µM, respectively.
Consider `NC(=O)[C@H](Cc1ccc(O)cc1)NC(=O)[C@H](Cc1ccccc1)NC(=O)CS`, for which, in data set [7], the Ki amounted to 0.041 µM.
Regarding `O=C(O)CC1(C(=O)NCc2cc3ccccc3s2)Cc2ccccc2C1`, the inhibition in data set [1] was 57%; in data set [4], 47%. Besides, the Ki in [2] was greater than 57 µM; in data set [3], 0.62 µM.
As to `O=C(O)CC1(C(=O)NCCc2cc3ccccc3s2)Cc2ccccc2C1`, the inhibition in data set [1] amounted to 28%; in data set [4], 18%. For the same molecule, the values for the Ki in data set [2] and in [3] were 40.6 µM and 4.85 µM, respectively.
Turning to `O=C(O)CC1(C(=O)NCc2cc3ccccc3o2)Cc2ccccc2C1`, the inhibition amounted to 54% in [1] and 45% in [4]. For the same molecule, the Ki in data set [2] was greater than 57 µM; in [3] it was 1.4 µM.
Regarding `O=C(O)CC1(C(=O)NCc2ccc3ccccc3n2)Cc2ccccc2C1`, the inhibition in data set [1] was found to be 63%. The figures for the inhibitory constant (Ki) in [2] and in [3] were greater than 57 µM and 0.61 µM, respectively.
Regarding `Cn1c(CNC(=O)C2(CC(=O)O)Cc3ccccc3C2)nc2ccccc21`, the values for the inhibition in data set [1] and in [4] were 32% and 21%, respectively. Moreover, the figures for the Ki in data set [2] and in [3] were 18 µM and 12.5 µM, respectively.
As for `O=C(O)CC1(C(=O)NCc2cc3ccccc3[nH]2)Cc2ccccc2C1`, the values for the inhibition in data set [1] and in [4] were 49% and 35%, respectively. In addition, the Ki is greater than 57 µM in data set [2] and 1.08 µM in data set [3].
`O=C(O)CC1(C(=O)NCCc2cc3ccccc3o2)Cc2ccccc2C1`: the inhibition in data set [1] came to 25%; in data set [4], 16%. Also, the results for the Ki in [2] and in data set [3] were greater than 57 µM and 5.66 µM, respectively.
The like results for `O=C(O)CC1(C(=O)NCc2nc3ccccc3[nH]2)Cc2ccccc2C1` were, in that order, 20%, 11%, greater than 57 µM and 21.5 µM.
On the same counts, the results for `O=C(O)CC1(C(=O)NCc2ncc(-c3ccccc3)s2)Cc2ccccc2C1` are 54%, 42%, greater than 57 µM and 1.19 µM.
Regarding `Cc1ccc2oc(CNC(=O)CC3(C(=O)O)Cc4ccccc4C3)cc2c1`, in data set [1], the inhibition turned out to be 2%. Also, the figures for the Ki in data set [2] and in data set [3] were greater than 57 µM and greater than 92 µM, respectively.
